Test results published in ChEMBL document CHEMBL1944541, “Novel inhibitors of nitric oxide synthase with antioxidant properties” (Eur J Med Chem, 2012).

Tests used:
Nitric oxide synthase 1 = Nitric oxide synthase 1 (Rattus norvegicus, UniProt P29476); assay: Inhibition of rat recombinant nNOS expressed in baculovirus-infected Sf9 cells assessed as conversion of oxyhemoglobin to methemoglobin by UV spectrophotometer analysis
Nitric oxide synthase 3 = target: T1, Nitric oxide synthase 3 (Mus musculus, UniProt P70313); assay: Inhibition of C57BL/6 mouse eNOS assessed as conversion of oxyhemoglobin to methemoglobin by UV spectrophotometer analysis
T1 sequence (P70313 whole entry): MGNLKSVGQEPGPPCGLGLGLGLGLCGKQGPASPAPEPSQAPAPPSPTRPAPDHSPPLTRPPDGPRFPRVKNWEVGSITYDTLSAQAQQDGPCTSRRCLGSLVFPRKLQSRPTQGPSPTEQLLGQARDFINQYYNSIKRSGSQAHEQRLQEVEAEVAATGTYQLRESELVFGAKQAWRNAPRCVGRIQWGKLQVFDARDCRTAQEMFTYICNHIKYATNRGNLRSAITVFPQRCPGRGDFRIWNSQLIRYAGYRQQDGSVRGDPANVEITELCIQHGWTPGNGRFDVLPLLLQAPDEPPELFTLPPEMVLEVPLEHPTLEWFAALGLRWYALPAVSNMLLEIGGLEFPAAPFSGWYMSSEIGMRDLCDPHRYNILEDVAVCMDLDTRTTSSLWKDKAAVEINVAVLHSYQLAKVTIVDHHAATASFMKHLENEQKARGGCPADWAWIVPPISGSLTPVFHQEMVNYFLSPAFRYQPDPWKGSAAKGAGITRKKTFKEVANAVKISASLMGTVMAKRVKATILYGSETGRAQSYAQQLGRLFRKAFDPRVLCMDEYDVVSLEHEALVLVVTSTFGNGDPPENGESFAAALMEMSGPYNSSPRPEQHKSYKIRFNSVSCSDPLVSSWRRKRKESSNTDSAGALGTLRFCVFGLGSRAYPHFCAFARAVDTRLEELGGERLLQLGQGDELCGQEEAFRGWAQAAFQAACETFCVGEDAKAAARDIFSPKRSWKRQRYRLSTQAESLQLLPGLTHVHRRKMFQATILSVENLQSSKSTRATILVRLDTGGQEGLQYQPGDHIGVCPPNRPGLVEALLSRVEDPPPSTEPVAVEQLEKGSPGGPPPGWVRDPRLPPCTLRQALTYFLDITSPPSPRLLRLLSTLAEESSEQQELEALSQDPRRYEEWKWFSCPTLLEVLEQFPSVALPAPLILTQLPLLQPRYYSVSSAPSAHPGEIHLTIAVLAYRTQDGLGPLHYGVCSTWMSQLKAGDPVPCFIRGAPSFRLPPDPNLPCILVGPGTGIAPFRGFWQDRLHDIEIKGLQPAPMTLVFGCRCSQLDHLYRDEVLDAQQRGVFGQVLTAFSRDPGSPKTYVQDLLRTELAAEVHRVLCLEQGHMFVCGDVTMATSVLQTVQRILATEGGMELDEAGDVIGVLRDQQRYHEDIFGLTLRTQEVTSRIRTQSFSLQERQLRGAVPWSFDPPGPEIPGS
In short: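 eNOS from H5V mouse endothelial cells (passage 5, DMEM with 10% FCS, 37 °C, 5% CO2). Cells were sonicated in Tris-HCl pH 7.4 with EDTA, DTT and protease inhibitors, and the 20,000 g supernatant was used. Activity was followed as oxyhemoglobin→methemoglobin conversion in Hepes pH 7.4 with L-arginine, NADPH, FAD, BH4, Ca2+ and calmodulin. Compounds tested at 500, 100 and 50. Results reported as Ki or percent inhibition.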

[1] = system: Radical scavenging activity; assay: Antioxidant activity assessed as DPPH free radical scavenging activity after 10 mins; format: functional
In short: (§1)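 Compounds in ethanol with DPPH radical, tested at 50, 100 and 500, held 10 min at room temperature. Absorbance read at 517 nm and reported as percent decrease against control. IC50 was calculated for selected compounds. Trolox served as reference. Standard deviation was ≤10% (n ≥ 3).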

[2] = system: Radical scavenging activity; assay: Antioxidant activity assessed as DPPH free radical scavenging activity at 500 uM after 10 mins relative to control; format: functional; in short: as §1
[3] = system: Radical scavenging activity; assay: Antioxidant activity assessed as DPPH free radical scavenging activity at 100 uM after 10 mins relative to control; format: functional; in short: as §1
[4] = system: Radical scavenging activity; assay: Antioxidant activity assessed as DPPH free radical scavenging activity at 50 uM after 10 mins relative to control; format: functional; in short: as §1
[5] = Antioxidant activity assessed as NADH oxidation-induced superoxide radical scavenging activity after 20 mins; format: functional
In short: (§2)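 Superoxide generated without a Fenton-type reaction from NADH, EDTA/MnCl2 and β-mercaptoethanol in triethanolamine-diethanolamine buffer, pH 7.4 (1 mL). Compounds tested at 25, 50 and 100. […] IC50 was calculated. SOD (40 mU/ml) served as reference. SD ≤10% (n ≥ 3).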

[6] = Antioxidant activity assessed as NADH oxidation-induced superoxide radical scavenging activity at 100 uM after 20 mins relative to control; format: functional; in short: as §2
[7] = Antioxidant activity assessed as NADH oxidation-induced superoxide radical scavenging activity at 50 uM after 20 mins relative to control; format: functional; in short: as §2
[8] = Antioxidant activity assessed as NADH oxidation-induced superoxide radical scavenging activity at 25 uM after 20 mins relative to control; format: functional; in short: as §2
Plasma [9] = assay: Antioxidant activity in human plasma assessed as inhibition of Fe2+-induced lipid hydroperoxidation after 2 hrs by FOX assay; format: functional, cell-free
Plasma [10] = assay: Antioxidant activity in human plasma assessed as inhibition of Fe2+-induced lipid hydroperoxidation at 100 uM after 2 hrs by FOX assay relative to control; format: functional, cell-free
In short: (§3)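 Plasma from a healthy donor: heparinized venous blood taken after an overnight fast, spun at 800 g for 20 min. Plasma was diluted 1:1 with oxygenated PBS and incubated 2 h at 37 °C with or without compound (10, 50, 100). Lipid hydroperoxides were measured by FOX assay (Fe2+→Fe3+ with xylenol orange, 560 nm), calibrated against H2O2. Results given as percent inhibition against untreated plasma.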

Plasma [11] = assay: Antioxidant activity in human plasma assessed as inhibition of Fe2+-induced lipid hydroperoxidation at 50 uM after 2 hrs by FOX assay relative to control; format: functional, cell-free; in short: as §3
Plasma [12] = assay: Antioxidant activity in human plasma assessed as inhibition of Fe2+-induced lipid hydroperoxidation at 25 uM after 2 hrs by FOX assay relative to control; format: functional, cell-free
CYP450 = assay: Inhibition of rat spleen microsomal CYP450 assessed as reduction of NADPH dependent cytochrome c at 500 uM; format: ADME; conditions: spleen microsomes, probe cytochrome c
In short: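 Rat spleen microsomal P450 activity measured as NADPH-dependent cytochrome c reduction. Incubation 15 min at 25 °C with or without compound, range 5–500.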

Chain of Nitric oxide synthase 1 (P29476 whole entry): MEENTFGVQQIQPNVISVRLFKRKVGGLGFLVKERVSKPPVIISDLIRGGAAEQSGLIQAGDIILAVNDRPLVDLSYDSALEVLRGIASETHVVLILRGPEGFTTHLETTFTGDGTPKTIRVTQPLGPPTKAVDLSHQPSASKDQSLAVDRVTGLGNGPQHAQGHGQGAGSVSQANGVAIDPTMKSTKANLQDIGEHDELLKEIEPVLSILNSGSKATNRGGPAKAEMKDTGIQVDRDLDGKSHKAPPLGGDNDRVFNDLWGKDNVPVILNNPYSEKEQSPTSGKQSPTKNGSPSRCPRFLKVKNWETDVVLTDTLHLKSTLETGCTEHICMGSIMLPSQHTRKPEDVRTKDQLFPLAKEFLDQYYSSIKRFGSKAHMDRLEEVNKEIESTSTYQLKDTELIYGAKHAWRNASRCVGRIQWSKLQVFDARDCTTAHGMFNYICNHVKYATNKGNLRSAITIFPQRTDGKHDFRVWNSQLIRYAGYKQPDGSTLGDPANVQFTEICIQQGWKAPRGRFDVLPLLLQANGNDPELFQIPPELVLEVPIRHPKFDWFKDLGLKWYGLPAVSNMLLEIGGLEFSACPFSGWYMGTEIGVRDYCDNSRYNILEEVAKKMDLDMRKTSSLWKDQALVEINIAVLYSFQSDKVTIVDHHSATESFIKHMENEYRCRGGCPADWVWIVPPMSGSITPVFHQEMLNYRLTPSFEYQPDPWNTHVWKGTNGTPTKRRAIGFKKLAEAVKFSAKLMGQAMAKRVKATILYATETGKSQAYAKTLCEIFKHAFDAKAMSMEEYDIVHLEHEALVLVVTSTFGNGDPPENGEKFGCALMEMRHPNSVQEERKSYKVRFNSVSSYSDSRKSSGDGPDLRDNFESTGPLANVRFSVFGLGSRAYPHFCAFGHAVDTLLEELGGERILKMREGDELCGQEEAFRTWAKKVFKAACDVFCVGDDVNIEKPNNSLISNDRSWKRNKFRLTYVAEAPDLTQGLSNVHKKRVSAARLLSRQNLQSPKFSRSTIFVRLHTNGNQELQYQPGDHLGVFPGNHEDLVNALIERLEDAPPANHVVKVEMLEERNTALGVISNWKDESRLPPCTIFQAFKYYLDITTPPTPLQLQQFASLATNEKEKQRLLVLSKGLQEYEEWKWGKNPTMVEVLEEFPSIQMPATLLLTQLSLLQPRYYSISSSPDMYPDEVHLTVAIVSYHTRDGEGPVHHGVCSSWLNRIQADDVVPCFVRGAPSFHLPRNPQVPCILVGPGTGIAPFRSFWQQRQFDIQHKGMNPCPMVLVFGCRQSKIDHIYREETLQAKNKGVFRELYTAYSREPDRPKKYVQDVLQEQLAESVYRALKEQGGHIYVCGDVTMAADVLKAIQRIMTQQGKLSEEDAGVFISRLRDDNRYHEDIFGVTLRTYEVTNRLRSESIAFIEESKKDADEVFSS

CCc1nc(C)cn1CC(=O)c1ccc([N+](=O)[O-])cc1
Ki (Nitric oxide synthase 1): 75 µM | Ki (Nitric oxide synthase 3): 75 µM

O=C(Cn1cc2ccccc2n1)c1ccc([N+](=O)[O-])cc1
Ki (Nitric oxide synthase 1): 32.5 µM | Ki (Nitric oxide synthase 3): 60 µM

Cc1cc2ncn(CC(=O)c3ccc([N+](=O)[O-])cc3)c2cc1C
Ki (Nitric oxide synthase 1): 13.8 µM | Ki (Nitric oxide synthase 3): 37.5 µM | Activity [1]: Dose-dependent effect | IC50 [1]: > 500 µM | Activity [2]: 45% | Activity [3]: 19% | Activity [4]: 11% | Activity [5]: Dose-dependent effect | IC50 [5]: > 100 µM | Activity [6]: 45% | Activity [7]: 37% | Activity [8]: 0%

CC(C)c1nccn1CC(=O)c1ccc(Br)cc1
Ki (Nitric oxide synthase 1): 450 µM

CCCc1nccn1CC(=O)c1ccc([N+](=O)[O-])cc1
Ki (Nitric oxide synthase 1): 40 µM | Ki (Nitric oxide synthase 3): 45 µM | Activity [1]: Dose-dependent effect | IC50 [1]: 262 µM | Activity [2]: 56% | Activity [3]: 35% | Activity [4]: 25% | Activity [5]: Dose-dependent effect | IC50 [5]: 38 µM | Activity [6]: 62% | Activity [7]: 34% | Activity [8]: 22% | IC50 (Plasma [9]): > 100 µM | inhibition (Plasma [10]): 44% | inhibition (Plasma [11]): 31% | inhibition (Plasma [12]): 30%

O=C(Cn1cnc2ncccc21)c1ccc([N+](=O)[O-])cc1
Ki (Nitric oxide synthase 1): 35.8 µM | Ki (Nitric oxide synthase 3): 45 µM

O=C(Cn1ccnc1)c1ccc([N+](=O)[O-])cc1
Ki (Nitric oxide synthase 1): 105 µM | Ki (Nitric oxide synthase 3): > 5000 µM | IC50 [1]: 415 µM | IC50 [5]: 165 µM | IC50 (Plasma [9]): 18 µM

O=C(Cn1cncn1)c1ccc([N+](=O)[O-])cc1
Ki (Nitric oxide synthase 1): 47.5 µM | Ki (Nitric oxide synthase 3): 40 µM

O=C(Cn1cnc(-c2ccccc2)c1)c1ccc([N+](=O)[O-])cc1
Ki (Nitric oxide synthase 1): 45 µM | Ki (Nitric oxide synthase 3): 70 µM

Cc1cc(C)n(CC(=O)c2ccc([N+](=O)[O-])cc2)n1
Ki (Nitric oxide synthase 1): 65 µM | Ki (Nitric oxide synthase 3): 90 µM

O=C(Cn1cc2cccc([N+](=O)[O-])c2n1)c1ccc([N+](=O)[O-])cc1
Ki (Nitric oxide synthase 1): 66.2 µM | Ki (Nitric oxide synthase 3): 75 µM

O=C(Cn1cccn1)c1ccc([N+](=O)[O-])cc1
Ki (Nitric oxide synthase 1): 40 µM | Ki (Nitric oxide synthase 3): 60 µM

Cc1cncn1CC(=O)c1ccc([N+](=O)[O-])cc1
Ki (Nitric oxide synthase 1): 90 µM | Ki (Nitric oxide synthase 3): 45 µM

CC(C)c1nccn1CC(=O)c1ccc([N+](=O)[O-])cc1
Ki (Nitric oxide synthase 1): 22.5 µM | Ki (Nitric oxide synthase 3): 500 µM | IC50 [1]: 230 µM | IC50 [5]: 185 µM | IC50 (Plasma [9]): > 100 µM

Cc1nccn1CC(=O)c1ccccc1
Ki (Nitric oxide synthase 1): > 500 µM

O=C(Cn1nc2ccccc2n1)c1ccc([N+](=O)[O-])cc1
Ki (Nitric oxide synthase 1): 22.5 µM | Ki (Nitric oxide synthase 3): 30 µM

CC(C)c1nccn1CC(=O)c1ccccc1
Ki (Nitric oxide synthase 1): 750 µM

O=C(Cn1nnc2ccccc21)c1ccc([N+](=O)[O-])cc1
Ki (Nitric oxide synthase 1): 12.5 µM | Ki (Nitric oxide synthase 3): 32.5 µM | Activity [1]: Dose-dependent effect | IC50 [1]: > 500 µM | Activity [2]: 31% | Activity [3]: 21% | Activity [4]: 14% | Activity [5]: Dose-dependent effect | IC50 [5]: 85 µM | Activity [6]: 51% | Activity [7]: 35% | Activity [8]: 26% | IC50 (Plasma [9]): 17 µM | inhibition (Plasma [10]): 57% | inhibition (Plasma [11]): 48% | inhibition (Plasma [12]): 37%

O=C(Cn1cnc(-c2ccccc2)c1-c1ccccc1)c1ccc([N+](=O)[O-])cc1
Ki (Nitric oxide synthase 1): 36.3 µM | Ki (Nitric oxide synthase 3): 25 µM

Cc1cn(CC(=O)c2ccc([N+](=O)[O-])cc2)cn1
Ki (Nitric oxide synthase 1): 85 µM | Ki (Nitric oxide synthase 3): > 2000 µM | inhibition at 500 µM (CYP450): 13% | Activity [1]: Dose-dependent effect | IC50 [1]: > 500 µM | Activity [2]: 41% | Activity [3]: 17% | Activity [4]: 12% | Activity [5]: Dose-dependent effect | IC50 [5]: 66 µM | Activity [6]: 56% | Activity [7]: 23% | Activity [8]: 20% | IC50 (Plasma [9]): 10 µM | inhibition (Plasma [10]): 69% | inhibition (Plasma [11]): 65% | inhibition (Plasma [12]): 53%

O=C(Cn1ccnc1-c1ccccc1)c1ccc([N+](=O)[O-])cc1
Ki (Nitric oxide synthase 1): 40 µM | Ki (Nitric oxide synthase 3): 37.5 µM

O=C(Cn1cnc([N+](=O)[O-])c1)c1ccc([N+](=O)[O-])cc1
Ki (Nitric oxide synthase 1): 120 µM | Ki (Nitric oxide synthase 3): 120 µM

Cc1ccnn1CC(=O)c1ccc([N+](=O)[O-])cc1
Ki (Nitric oxide synthase 1): 63 µM | Ki (Nitric oxide synthase 3): 30 µM

O=C(Cn1cccc1)c1ccc([N+](=O)[O-])cc1
Ki (Nitric oxide synthase 1): 230 µM

Cc1nccn1CC(=O)c1ccc([N+](=O)[O-])cc1
Ki (Nitric oxide synthase 1): 74 µM | Ki (Nitric oxide synthase 3): > 2000 µM | IC50 [1]: 165 µM | IC50 [5]: 70 µM | IC50 (Plasma [9]): 1.75 µM

O=C(Cn1cnc2cccnc21)c1ccc([N+](=O)[O-])cc1
Ki (Nitric oxide synthase 1): 31.7 µM | Ki (Nitric oxide synthase 3): 70.2 µM

O=C(Cn1cnc2ccccc21)c1ccccc1
Ki (Nitric oxide synthase 1): 480 µM

O=C(Cn1cnc2ccccc21)c1ccc([N+](=O)[O-])cc1
Ki (Nitric oxide synthase 1): 46.6 µM | Ki (Nitric oxide synthase 3): 2.75 µM

O=C(Cn1ccnc1)c1ccc(S(=O)(=O)C(F)(F)F)cc1
Ki (Nitric oxide synthase 1): 450 µM

Cc1nccn1CC(=O)c1ccc(Br)cc1
Ki (Nitric oxide synthase 1): 620 µM
